# Data from ChEMBL document CHEMBL4049388, “Facile and efficient access to Androsten-17-(1',3',4')-pyrazoles and Androst-17β-(1',3',4')-pyrazoles via Vilsmeier reagents, and their antiproliferative activity evaluation in vitro” (Eur J Med Chem, 2017).
# Key:
# [1] = system: A549; test: Cytotoxicity against human A549 cells assessed as growth inhibition at 10 uM after 72 hrs by SRB assay relative to control; format: functional; conditions: A549, 72 h, read-out: GI
# How it was run: (§1)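 SRB single-dose screen at 10 μM on 293T, A549, Hela and MCF-7 cells. Results reported as percent inhibitory ratio (mean ± SD).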
# [2] = system: MCF7; test: Cytotoxicity against human MCF7 cells assessed as growth inhibition at 10 uM after 72 hrs by SRB assay relative to control; format: functional; conditions: MCF7, 72 h, read-out: GI; how it was run: as §1
# [3] = system: HeLa; test: Cytotoxicity against human HeLa cells assessed as growth inhibition at 10 uM after 72 hrs by SRB assay relative to control; format: functional; conditions: read-out: GI; how it was run: as §1
# [4] = Cytotoxicity against human 293T cells assessed as growth inhibition at 10 uM after 72 hrs by SRB assay relative to control; format: cell-based; conditions: HEK-293T cells, read-out: GI; how it was run: as §1
# [5] = system: HeLa; test: Cytotoxicity against human HeLa cells after 72 hrs by SRB assay; format: functional, cell-based
# How it was run: (§2)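 SRB assay on 293T, A549, Hela and MCF-7 cells, with cisplatin as reference control. IC50 calculated for each compound from triplicate assays.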
# [6] = system: HEK-293T; test: Cytotoxicity against human 293T cells after 72 hrs by SRB assay; format: cell-based; how it was run: as §2
# [7] = system: MCF7; test: Cytotoxicity against human MCF7 cells after 72 hrs by SRB assay; format: functional, cell-based; conditions: MCF7, 72 h; how it was run: as §2
# [8] = system: A549; test: Cytotoxicity against human A549 cells after 72 hrs by SRB assay; format: functional, cell-based; conditions: A549, 72 h; how it was run: as §2
Structure (SMILES),inhibition of growth at 10 µM [1] [%],inhibition of growth at 10 µM [2] [%],inhibition of growth at 10 µM [3] [%],"inhibition at 72 h, 10 µM [4] [%]",IC50 [5] [µM],IC50 [6] [µM],IC50 [7] [µM],IC50 [8] [µM]
CCCCNCc1cn(-c2ccccc2)nc1[C@H]1CC[C@H]2[C@@H]3CCC4C[C@@H](O)CC[C@]4(C)[C@H]3CC[C@]12C (stereo partly drawn),< 10,21.9,29.3,< 10,,,,
CC(C)NCc1cn(-c2ccccc2)nc1[C@H]1CC[C@H]2[C@@H]3CCC4C[C@@H](O)CC[C@]4(C)[C@H]3CC[C@]12C (stereo partly drawn),30.6,70.8,74.1,87.4,1.98,1.03,7.45,
CCNCc1cn(-c2ccccc2)nc1[C@H]1CC[C@H]2[C@@H]3CCC4C[C@@H](O)CC[C@]4(C)[C@H]3CC[C@]12C (stereo partly drawn),92.4,88.9,88.4,91.2,3.28,5.29,3.92,6.35
CNCc1cn(-c2ccccc2)nc1C1=CC[C@H]2[C@@H]3CC=C4C[C@@H](O)CC[C@]4(C)[C@H]3CC[C@]12C,82.1,81.1,90.5,91.6,3.86,2.11,6.91,3.68
C[C@]12CC[C@H](O)C[C@@H]1CC[C@@H]1[C@@H]2CC[C@]2(C)[C@@H](c3nn(-c4ccccc4)cc3CO)CC[C@@H]12,< 10,27.8,< 10,18.5,,,,
COc1ccccc1NCc1cn(-c2ccccc2)nc1C1=CC[C@H]2[C@@H]3CC=C4C[C@@H](O)CC[C@]4(C)[C@H]3CC[C@]12C,< 10,18.1,< 10,< 10,,,,
CCCNCc1cn(-c2ccccc2)nc1C1=CC[C@H]2[C@@H]3CC=C4C[C@@H](O)CC[C@]4(C)[C@H]3CC[C@]12C,91.2,90.7,93.5,93.7,3.61,7.25,4.29,1.57
CNCc1cn(-c2ccccc2)nc1[C@H]1CC[C@H]2[C@@H]3CCC4C[C@@H](O)CC[C@]4(C)[C@H]3CC[C@]12C (stereo partly drawn),< 10,45.9,41.3,79.2,,,,
CCCCNCc1cn(-c2ccccc2)nc1C1=CC[C@H]2[C@@H]3CC=C4C[C@@H](O)CC[C@]4(C)[C@H]3CC[C@]12C,92.9,93.7,92.6,95.1,3.37,2.63,3.18,1.93
C[C@]12CC[C@H]3[C@@H](CCC4C[C@@H](O)CC[C@@]43C)[C@@H]1CC[C@@H]2c1nn(-c2ccccc2)cc1CNc1ccccc1 (stereo partly drawn),< 10,16.9,< 10,12.5,,,,
CCCNCc1cn(-c2ccccc2)nc1[C@H]1CC[C@H]2[C@@H]3CCC4C[C@@H](O)CC[C@]4(C)[C@H]3CC[C@]12C (stereo partly drawn),91.5,88.6,90.3,91.9,1.98,0.62,4.84,6.02
C[C@]12CC[C@H](O)CC1=CC[C@@H]1[C@@H]2CC[C@]2(C)C(c3nn(-c4ccccc4)cc3CNCc3ccccc3)=CC[C@@H]12,< 10,25.4,< 10,50.7,,,,
C[C@]12CC[C@H]3[C@@H](CCC4C[C@@H](O)CC[C@@]43C)[C@@H]1CC[C@@H]2c1nn(-c2ccccc2)cc1CNCc1ccccc1 (stereo partly drawn),56.5,44.4,48.3,60.8,,,,
CC(C)NCc1cn(-c2ccccc2)nc1C1=CC[C@H]2[C@@H]3CC=C4C[C@@H](O)CC[C@]4(C)[C@H]3CC[C@]12C,93.3,92.1,92.4,94.7,3.49,7.51,6.36,2.87
